Key:
[1] = Metabolic stability in cynomolgus monkey liver microsomes assessed as parent compound remaining at 10 uM preincubated for 10 mins in water bath followed by NADPH addition and measured after 60 mins by LC-MS/MS analysis; type: ADME, Macaca fascicularis, Microsome; details: read-out: Stability
[2] = target: Phosphatidylinositol 4,5-bisphosphate 3-kinase catalytic subunit beta isoform (Homo sapiens, UniProt P42338); experiment: Inhibition of PI3Kbeta in human MDA-MB-468 cells assessed as reduction in AKT phosphorylation at residue S473 measured after 30 mins by sandwich ELISA
[3] = Dose normalized AUC (0 to last) in Sprague-Dawley rat at 3 mg/kg, po by HPLC analysis; type: ADME, organism-based; details: in vivo
[4] = Inhibition of PI3K in human MCF7 cells assessed as reduction in AKT phosphorylation at residue S473 incubated for 2 hrs followed by insulin addition by ELISA; type: cell-based; details: MCF7, 2 h
[5] = Half life in Sprague-Dawley rat at 1 mg/kg, iv by HPLC analysis; type: ADME, organism-based; details: in vivo
BT-474 [6] = experiment: Antitumor activity against PI3KCA mutant human BT474 cells xenografted in BALB/c nude mouse assessed as tumor growth inhibition at 30 mg/kg, po administered once daily for 21 days by caliper method relative to control; type: functional; details: BT-474, po, 504 h, read-out: TGI
Procedure, shortened: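 BT-474 (PIK3CA mutant human breast ductal carcinoma) subcutaneous xenografts in Balb/c nude mice. Oral dosing once daily for 21 days. Vehicle 0.5% MC + 0.2% Tween 80. Read-out is tumor growth inhibition.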

Mus musculus [7] = experiment: In vivo inhibition of PI3K in BALB/c nude mouse xenografted with PI3KCA mutant human BT474 cells assessed as reduction in AKT phosphorylation at 15 to 40 mg/kg, po administered once daily by Western blot analysis; type: functional, organism-based; details: BT-474, TDE = time-dependent effect
Procedure, shortened: (§1)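 Mice bearing BT-474 subcutaneous xenografts were dosed orally in vehicle 0.5% MC + 0.2% Tween 80. Tumor Akt phosphorylation was assessed for time and dose dependence.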

[8] = target: T1, Phosphatidylinositol 4,5-bisphosphate 3-kinase catalytic subunit delta isoform (Homo sapiens, UniProt O00329); experiment: Inhibition of PI3Kdelta in human Jeko1 cells assessed as reduction in AKT phosphorylation at residue S473 measured after 2 hrs by sandwich ELISA
T1 sequence (O00329 whole entry): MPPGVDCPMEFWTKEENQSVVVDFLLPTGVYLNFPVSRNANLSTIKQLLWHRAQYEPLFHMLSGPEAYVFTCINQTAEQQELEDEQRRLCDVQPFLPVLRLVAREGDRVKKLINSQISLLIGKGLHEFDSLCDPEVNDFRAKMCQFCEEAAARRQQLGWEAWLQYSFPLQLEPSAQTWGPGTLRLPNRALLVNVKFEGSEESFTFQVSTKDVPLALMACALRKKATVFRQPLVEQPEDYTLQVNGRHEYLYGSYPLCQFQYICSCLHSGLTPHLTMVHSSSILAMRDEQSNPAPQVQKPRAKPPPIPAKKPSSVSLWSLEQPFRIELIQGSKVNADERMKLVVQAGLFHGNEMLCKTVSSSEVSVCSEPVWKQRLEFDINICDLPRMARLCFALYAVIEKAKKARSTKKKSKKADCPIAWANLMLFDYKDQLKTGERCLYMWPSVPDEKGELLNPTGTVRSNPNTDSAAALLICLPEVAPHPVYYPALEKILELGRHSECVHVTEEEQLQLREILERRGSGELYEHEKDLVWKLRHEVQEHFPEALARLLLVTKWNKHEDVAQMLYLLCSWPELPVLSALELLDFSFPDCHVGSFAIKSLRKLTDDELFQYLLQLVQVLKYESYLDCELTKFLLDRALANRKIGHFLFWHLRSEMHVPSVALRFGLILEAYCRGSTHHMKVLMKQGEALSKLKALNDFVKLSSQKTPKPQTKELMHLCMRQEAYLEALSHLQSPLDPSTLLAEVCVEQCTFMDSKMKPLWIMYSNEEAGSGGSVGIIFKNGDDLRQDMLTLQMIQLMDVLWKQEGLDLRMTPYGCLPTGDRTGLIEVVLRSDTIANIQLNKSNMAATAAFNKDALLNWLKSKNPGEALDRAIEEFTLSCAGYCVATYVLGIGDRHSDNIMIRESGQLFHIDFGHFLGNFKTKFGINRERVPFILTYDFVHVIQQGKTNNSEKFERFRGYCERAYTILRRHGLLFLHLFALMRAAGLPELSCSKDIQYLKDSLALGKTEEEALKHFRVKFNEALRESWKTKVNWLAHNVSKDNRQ

[9] = Metabolic stability in human liver microsomes assessed as parent compound remaining at 10 uM preincubated for 10 mins in water bath followed by NADPH addition and measured after 60 mins by LC-MS/MS analysis; type: ADME, Microsome; details: read-out: Stability
[10] = Protein binding in human plasma measured after 4 hrs by LC-MS/MS analysis; type: ADME, cell-free; details: read-out: PPB (converted)
[11] = Volume of distribution in Sprague-Dawley rat at 1 mg/kg, iv by HPLC analysis; type: ADME, organism-based; details: in vivo
[12] = Oral bioavailability in BALB/c mouse at 10 mg/kg by HPLC analysis; type: ADME, organism-based; details: in vivo
Mus musculus [13] = experiment: In vivo inhibition of PI3K in po dosed BALB/c nude mouse xenografted with PI3KCA mutant human BT474 cells assessed as reduction in AKT phosphorylation administered once daily measured after 1 to 4 hrs by Western blot analysis; type: functional, organism-based; details: BT-474; procedure, shortened: as §1
[14] = target: Phosphatidylinositol 4,5-bisphosphate 3-kinase catalytic subunit alpha isoform (Homo sapiens, UniProt P42336); experiment: Inhibition of PI3Kalpha (unknown origin) using PIP2:3PS peptide as substrate preincubated for 15 mins followed by ATP addition at Km concentration and further incubated for 150 mins by ADP-Glo assay
BT-474 [15] = experiment: Antitumor activity against PI3KCA mutant human BT474 cells xenografted in po dosed BALB/c nude mouse assessed as tumor growth inhibition administered once daily and measured after 30 days by caliper method; type: functional, organism-based
[16] = Dose normalized AUC (0 to last) in BALB/c mouse at 10 mg/kg, po by HPLC analysis; type: ADME, organism-based; details: in vivo
BT-474 [17] = experiment: Antitumor activity against PI3KCA mutant human BT474 cells xenografted in BALB/c nude mouse assessed as tumor growth inhibition at 15 mg/kg, po administered once daily and measured after 30 days by caliper method relative to control; type: functional; details: BT-474, po, 720 h, read-out: TGI
BT-474 [18] = experiment: Antitumor activity against PI3KCA mutant human BT474 cells xenografted in BALB/c nude mouse assessed as tumor growth inhibition at 30 mg/kg, po administered once daily and measured after 30 days by caliper method relative to control; type: functional; details: BT-474, po, 720 h, read-out: TGI
[19] = Metabolic stability in CD-1 mouse liver microsomes assessed as parent compound remaining at 10 uM preincubated for 10 mins in water bath followed by NADPH addition and measured after 60 mins by LC-MS/MS analysis; type: ADME, Microsome; details: read-out: Stability
[20] = Clearance in Sprague-Dawley rat at 1 mg/kg, iv by HPLC analysis; type: ADME, organism-based; details: in vivo
[21] = Protein binding in CD-1 mouse plasma measured after 4 hrs by LC-MS/MS analysis; type: ADME, cell-free; details: read-out: PPB (converted)
[22] = Metabolic stability in Sprague-Dawley rat liver microsomes assessed as parent compound remaining at 10 uM preincubated for 10 mins in water bath followed by NADPH addition and measured after 60 mins by LC-MS/MS analysis; type: ADME, Microsome; details: read-out: Stability

Phosphatidylinositol 4,5-bisphosphate 3-kinase catalytic subunit alpha isoform, sequence (P42336 whole entry, canonical isoform): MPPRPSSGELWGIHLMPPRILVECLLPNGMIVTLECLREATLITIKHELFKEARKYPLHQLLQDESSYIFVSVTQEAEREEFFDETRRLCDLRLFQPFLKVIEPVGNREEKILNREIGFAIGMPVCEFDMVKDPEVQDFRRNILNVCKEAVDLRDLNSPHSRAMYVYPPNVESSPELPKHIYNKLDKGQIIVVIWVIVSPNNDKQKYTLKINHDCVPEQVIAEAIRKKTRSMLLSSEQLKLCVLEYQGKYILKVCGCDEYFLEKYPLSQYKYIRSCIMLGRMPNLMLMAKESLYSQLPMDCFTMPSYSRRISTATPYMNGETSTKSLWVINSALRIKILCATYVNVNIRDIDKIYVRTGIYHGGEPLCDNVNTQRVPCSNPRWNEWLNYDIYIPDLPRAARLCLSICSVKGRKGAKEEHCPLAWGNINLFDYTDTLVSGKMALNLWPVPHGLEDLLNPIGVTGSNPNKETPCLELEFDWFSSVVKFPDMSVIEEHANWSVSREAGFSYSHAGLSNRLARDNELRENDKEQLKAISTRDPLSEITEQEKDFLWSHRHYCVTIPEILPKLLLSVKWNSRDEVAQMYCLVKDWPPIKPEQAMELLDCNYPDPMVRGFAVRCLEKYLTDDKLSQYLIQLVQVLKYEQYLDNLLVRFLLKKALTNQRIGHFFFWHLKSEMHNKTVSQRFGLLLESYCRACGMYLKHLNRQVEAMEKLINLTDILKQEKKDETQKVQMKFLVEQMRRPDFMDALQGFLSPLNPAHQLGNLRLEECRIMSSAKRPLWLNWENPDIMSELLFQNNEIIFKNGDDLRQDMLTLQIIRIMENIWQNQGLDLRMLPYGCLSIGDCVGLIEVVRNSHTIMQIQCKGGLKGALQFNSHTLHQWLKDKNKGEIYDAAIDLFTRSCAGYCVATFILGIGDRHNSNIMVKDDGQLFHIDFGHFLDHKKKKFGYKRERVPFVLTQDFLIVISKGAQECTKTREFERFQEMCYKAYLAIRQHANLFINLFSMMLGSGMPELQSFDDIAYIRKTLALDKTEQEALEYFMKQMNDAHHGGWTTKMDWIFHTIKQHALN
Phosphatidylinositol 4,5-bisphosphate 3-kinase catalytic subunit beta isoform, sequence (P42338 whole entry, canonical isoform): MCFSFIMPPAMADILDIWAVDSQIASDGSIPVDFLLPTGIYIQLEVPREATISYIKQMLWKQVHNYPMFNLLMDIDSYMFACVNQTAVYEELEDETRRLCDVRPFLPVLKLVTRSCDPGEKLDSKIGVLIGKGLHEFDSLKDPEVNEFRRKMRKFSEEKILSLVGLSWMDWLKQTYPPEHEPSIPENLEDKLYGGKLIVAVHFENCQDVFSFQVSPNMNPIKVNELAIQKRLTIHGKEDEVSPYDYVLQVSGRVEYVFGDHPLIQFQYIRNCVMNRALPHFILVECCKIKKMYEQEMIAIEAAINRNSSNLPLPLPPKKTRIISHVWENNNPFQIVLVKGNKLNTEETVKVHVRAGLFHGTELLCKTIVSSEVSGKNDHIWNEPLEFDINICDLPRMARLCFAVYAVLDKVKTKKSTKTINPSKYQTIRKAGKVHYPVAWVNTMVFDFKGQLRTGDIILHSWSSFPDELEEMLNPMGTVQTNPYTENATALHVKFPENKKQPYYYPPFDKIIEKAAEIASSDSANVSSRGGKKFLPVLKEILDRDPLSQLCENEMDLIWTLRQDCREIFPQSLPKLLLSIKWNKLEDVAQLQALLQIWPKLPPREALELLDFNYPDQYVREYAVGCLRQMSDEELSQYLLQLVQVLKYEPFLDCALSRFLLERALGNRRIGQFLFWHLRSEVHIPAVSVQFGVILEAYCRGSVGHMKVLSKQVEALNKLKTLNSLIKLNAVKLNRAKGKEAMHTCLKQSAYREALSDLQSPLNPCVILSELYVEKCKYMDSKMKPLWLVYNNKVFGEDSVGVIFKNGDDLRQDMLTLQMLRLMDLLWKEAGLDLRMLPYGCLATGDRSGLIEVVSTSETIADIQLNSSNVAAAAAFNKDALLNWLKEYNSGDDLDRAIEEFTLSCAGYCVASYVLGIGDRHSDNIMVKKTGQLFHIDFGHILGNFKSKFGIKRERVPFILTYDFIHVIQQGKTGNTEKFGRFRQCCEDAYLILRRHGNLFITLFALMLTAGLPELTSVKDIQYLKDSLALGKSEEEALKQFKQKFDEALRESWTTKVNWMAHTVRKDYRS

CNC(=O)[C@H](C)Cn1cnc2ccc(-c3cnc(OC)c(NS(=O)(=O)c4ccc(F)cc4Cl)c3)cc2c1=O gave a remaining at 1 h, 10 µM [1] of 13.7%, an IC50 [2] of 1390 nM and an AUClast/dose [3] of 2711 nM·h. The IC50 [4] was 32.9 nM, the half-life [5] was 1.22 h and the inhibition in vivo at 30 mg/kg (BT-474 [6]) was 73%. The inhibition (Mus musculus [7]) was “Tde”, the IC50 [8] was 183 nM and the remaining at 1 h, 10 µM [9] was 44.6%. The fraction unbound at 4 h [10] was 0.014, the Vd [11] was 0.321 L/kg and the bioavailability [12] was 59.4%. For the same molecule, the inhibition (Mus musculus [13]) was “Dose-dependent effect”, the IC50 [14] was 1.8 nM and the TGI (BT-474 [15]) was “Dose-dependent effect”. For the same molecule, the AUClast/dose [16] was 3090 nM·h, the inhibition in vivo at 15 mg/kg (BT-474 [17]) was 62.5% and the inhibition in vivo at 30 mg/kg (BT-474 [18]) was 86%. For the same molecule, the remaining at 1 h, 10 µM [19] was 32.7%, the clearance [20] was 5.28 mL/min/kg and the fraction unbound at 4 h [21] was 0.014. It also gave a remaining at 1 h, 10 µM [22] of 32%.
